In test [1] the test system is Chlamydia trachomatis. The experiment in a line: Antibacterial activity against Chlamydia trachomatis D/UW-3/Cx infected in mouse McCoy cells assessed as reduction in inclusion forming units at 100 uM treated 16 hrs post infection measured at 44 hrs post-infection by Evan's blue staining based-confocal microscopic analysis (reference value: 62 +/- 8.5 10^5U/mL). The class given is functional.

In test [2] the test system is Chlamydia trachomatis. Description: Antibacterial activity against Chlamydia trachomatis D/UW-3/Cx strain infected in mouse McCoy cells assessed as inclusion forming units at 100 uM treated 16 hrs post infection measured at 44 hrs post-infection by Evan's blue staining based-confocal microscopic analysis (reference value: 62 +/- 8.5 10^5U/mL). Type of test: functional.

Test [3] concerns Chlamydia trachomatis 434/Bu. Description: Activation of recombinant chlamydia trachomatis serovar L2 434/Bu/ATCC VR-902B HtrA expressed in Escherichia coli BL21(DE3) using MeOCoum-ENLHLPLPIIF-NH-DNP as fluorescent mimotope at <50 uM preincubated for 20 mins followed by mimotope addition in presence of fluorophore 7-methoxycoumarin-4-acetic acid by plate reader based fluorescence assay.

Test [4] can be described thus: Inhibition of recombinant chlamydia trachomatis serovar L2 434/Bu/ATCC VR-902B HtrA expressed in Escherichia coli BL21(DE3) using MeOCoum-ENLHLPLPIIF-NH-DNP as fluorescent mimotope preincubated for 20 mins followed by mimotope addition in presence of fluorophore 7-methoxycoumarin-4-acetic acid by plate reader based fluorescence assay. Further details: species or system Chlamydia trachomatis 434/Bu.

Another test concerns the target Trypsin (Homo sapiens, UniProt P07477+P07478+P35030). The experiment in a line: Inhibition of human trypsin using Nalpha-benzoyl-DL-R-pNA as substrate preincubated for 15 mins followed by substrate addition and measured every 15 secs for 5 mins. Type of test: protein assay. In a few lines: (§1)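 Enzyme and inhibitor (in DMSO) were preincubated at 37 °C for 15 min in 0.10 M Tris-HCl, pH 8.1, with 0.02 M CaCl₂. The pNA substrate was added to start the reaction. A405 was monitored every 15 s over 5 min at 37 °C. Runs were in triplicate, and inhibition was expressed as percent enzyme activity remaining.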

Test [5] relates to Chlamydia trachomatis 434/Bu. Description: Potency index, ratio of JO146 IC50 to compound IC50 for inhibition of recombinant chlamydia trachomatis serovar L2 434/Bu/ATCC VR-902B HtrA expressed in Escherichia coli BL21(DE3) using MeOCoum-ENLHLPLPIIF-NH-DNP as fluorescent mimotope preincubated for 20 mins followed by mimotope addition in presence of fluorophore 7-methoxycoumarin-4-acetic acid by plate reader based fluorescence assay.

The next test deals with T1, Neutrophil elastase (Homo sapiens, UniProt P08246).
T1 sequence (P08246 whole entry): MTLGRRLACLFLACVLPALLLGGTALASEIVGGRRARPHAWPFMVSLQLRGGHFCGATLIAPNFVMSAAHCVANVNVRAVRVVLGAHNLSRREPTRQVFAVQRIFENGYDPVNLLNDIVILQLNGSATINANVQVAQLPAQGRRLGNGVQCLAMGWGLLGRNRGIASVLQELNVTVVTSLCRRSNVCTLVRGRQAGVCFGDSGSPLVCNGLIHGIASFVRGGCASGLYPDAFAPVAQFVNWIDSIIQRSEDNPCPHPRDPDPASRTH
The experiment in a line: Inhibition of human neutrophil elastase using AAPV-pNA as substrate preincubated for 15 mins followed by substrate addition and measured every 15 secs for 5 mins. The method in brief:
as §1

Test [6] relates to Chlamydia pecorum. Description: Antibacterial activity against Chlamydia pecorum IPA ATCC VR629 infected in mouse McCoy cells assessed as reduction in inclusion forming units at 100 uM treated 16 hrs post infection measured at 44 hrs post-infection by Evan's blue staining based-confocal microscopic analysis (reference value: 342.55646 +/- 6.53872 10^5U/mL). Type of test: functional.

In test [7] the test system is Chlamydia pecorum. Description: Antibacterial activity against Chlamydia pecorum IPA ATCC VR629 infected in mouse McCoy cells assessed as inclusion forming units at 100 uM treated 16 hrs post infection measured at 44 hrs post-infection by Evan's blue staining based-confocal microscopic analysis (reference value: 342.55646 +/- 6.53872 10^5U/mL). The class given is functional.

A short description of test [8]: Inhibition of bovine pancreas chymotrypsin using AAPF-pNA as substrate preincubated for 15 mins followed by substrate addition and measured every 15 secs for 5 mins. Further details: species or system Bos taurus. The method in brief: as §1

Among the data in ChEMBL document CHEMBL4393742, “Structure-activity analysis of peptidic Chlamydia HtrA inhibitors” (Bioorg Med Chem, 2019) are Activity, IC50 and Ratio IC50 values, retold here.

Molecules are shown by their SMILES. Active and inactive are the calls of the source. The rule behind the calls is not given here.

For orientation: IC50 means the midpoint of a concentration-inhibition curve. With `CC(C)C(NC(=O)[C@@H]1CCCN1C(=O)[C@@H](NC(=O)OC(C)(C)C)C(C)C)B(O)O` (some centres not stated), the Activity with Chlamydia trachomatis [1] is listed as 3 log10CFU; in the test with Chlamydia trachomatis [2], 0.09939 ×10⁵ U/mL. Moreover, the result in [3] was Active. The IC50 in [4] is more than 500 µM.

With `CC(C)C(NC(=O)[C@@H]1CCCN1C(=O)[C@@H](NC(=O)OC(C)(C)C)C(C)C)C(=O)c1nc2ccccc2s1` (mixture of isomers), the IC50 on Trypsin is more than 500 µM; on Neutrophil elastase, 2600 nM; in test [4], 321 µM; in [8] it was more than 500 µM. Moreover, the Ratio IC50 in test [5] was 1.06. The Activity in the test with Chlamydia trachomatis [2] is reported as 2.539 ×10⁵ U/mL; in the test with Chlamydia pecorum [6], 4 log10CFU; with Chlamydia pecorum [7] it was 0.04744 ×10⁵ U/mL.
